In ChEMBL document CHEMBL1156265, “Furo[2,3-b]pyridine-based cannabinoid-1 receptor inverse agonists: synthesis and biological evaluation. Part 1” (Bioorg Med Chem Lett, 2010):

How the values were obtained:
[1] = Half life in rhesus monkey; assay type: ADME, organism-based, Macaca mulatta; conditions: in vivo
Outline: (§1)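 PK in dog and rhesus macaque. Bioavailability, plasma clearance (mL/min/kg) and terminal half-life derived from plasma drug levels.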

[2] = Bioavailability in rat; assay type: ADME, organism-based; conditions: in vivo
Cannabinoid receptor 2 = Cannabinoid receptor 2 (Homo sapiens, UniProt P34972); assay: Inhibition of human CB2 receptor
[3] = Drug level in rat brain at 1 mg/kg, iv after 4 hrs; assay type: ADME, organism-based; design: dose 1 mg/kg, route intravenous; conditions: read-out: Drug uptake
[4] = Half life in rat; assay type: ADME, organism-based; conditions: in vivo
[5] = Bioavailability in rhesus monkey; assay type: ADME, organism-based, Macaca mulatta; conditions: in vivo; outline: as §1
[6] = Plasma clearance in dog; assay type: ADME, organism-based, Canis lupus familiaris; outline: as §1
Rattus norvegicus [7] = assay: Suppression of food intake in DIO rat at 0.1 mg/kg, po relative to control; assay type: functional
Outline: (§2)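 Acute study in diet-induced obese rats. A single oral dose was given and rats were monitored for 18 h. Food intake suppression and body weight change were measured relative to vehicle-treated controls.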

Rattus norvegicus [8] = assay: Reduction of body weight in DIO rat assessed as weight change at 0.3 mg/kg, po after 18 hrs; assay type: functional; outline: as §2
[9] = Ratio of drug level in brain to plasma in rat at 1 mg/kg, iv after 4 hrs; assay type: ADME, organism-based; design: dose 1 mg/kg, route intravenous
Cannabinoid receptor 1 = Cannabinoid receptor 1 (Homo sapiens, UniProt P21554); assay: Inhibition of human CB1 receptor
Rattus norvegicus [10] = assay: Reduction of body weight in DIO rat assessed as weight change at 0.1 mg/kg, po after 18 hrs; assay type: functional; outline: as §2
[11] = Bioavailability in dog; assay type: ADME, organism-based, Canis lupus familiaris; conditions: in vivo; outline: as §1
[12] = Plasma clearance in rhesus monkey; assay type: ADME, organism-based, Macaca mulatta; outline: as §1
[13] = Plasma clearance in rat; assay type: ADME, organism-based
Rattus norvegicus [14] = assay: Suppression of food intake in DIO rat at 0.3 mg/kg, po relative to control; assay type: functional; outline: as §2
[15] = Drug level in rat plasma at 1 mg/kg, iv after 4 hrs; assay type: ADME, organism-based; design: dose 1 mg/kg, route intravenous; conditions: read-out: Drug uptake
[16] = Half life in dog; assay type: ADME, organism-based, Canis lupus familiaris; conditions: in vivo; outline: as §1

Sequence of Cannabinoid receptor 2 (P34972 whole entry): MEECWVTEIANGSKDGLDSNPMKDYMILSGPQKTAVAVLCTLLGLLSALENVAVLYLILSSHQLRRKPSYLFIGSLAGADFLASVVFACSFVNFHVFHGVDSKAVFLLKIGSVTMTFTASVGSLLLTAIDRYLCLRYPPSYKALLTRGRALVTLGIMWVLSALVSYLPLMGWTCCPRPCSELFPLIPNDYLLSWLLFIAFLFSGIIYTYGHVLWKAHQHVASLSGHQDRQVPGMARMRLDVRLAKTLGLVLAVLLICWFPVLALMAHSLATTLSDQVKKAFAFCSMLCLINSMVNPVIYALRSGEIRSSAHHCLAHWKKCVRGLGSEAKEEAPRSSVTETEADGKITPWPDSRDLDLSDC
Sequence of Cannabinoid receptor 1 (P21554 whole entry): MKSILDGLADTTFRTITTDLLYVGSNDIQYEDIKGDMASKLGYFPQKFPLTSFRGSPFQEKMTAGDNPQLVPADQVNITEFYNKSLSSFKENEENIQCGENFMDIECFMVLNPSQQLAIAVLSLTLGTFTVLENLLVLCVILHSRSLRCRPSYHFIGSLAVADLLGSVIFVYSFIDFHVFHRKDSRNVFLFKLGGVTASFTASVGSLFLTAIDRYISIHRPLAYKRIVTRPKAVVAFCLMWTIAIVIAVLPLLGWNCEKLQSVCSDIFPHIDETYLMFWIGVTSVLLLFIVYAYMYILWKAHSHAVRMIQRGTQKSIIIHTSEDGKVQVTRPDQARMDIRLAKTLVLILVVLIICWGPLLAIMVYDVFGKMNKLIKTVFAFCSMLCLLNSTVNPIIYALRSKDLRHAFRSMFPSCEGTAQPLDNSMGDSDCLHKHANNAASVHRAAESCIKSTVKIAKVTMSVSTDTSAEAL

## CC(=O)Nc1c(C(=O)C(C)(C)O)oc2nc(-c3ccccc3Cl)c(-c3ccc(Cl)cc3)cc12
[1]
  half-life: 45 h
[2]
  bioavailability: 61%
Cannabinoid receptor 2
  IC50: 5400 nM
[3]
  concentration at 4 h: 56 nM
[4]
  half-life: 4.8 h
[5]
  bioavailability: 100%
[6]
  clearance: 5 mL/min/kg
Rattus norvegicus [7]
  Activity: 28%
Rattus norvegicus [8]
  Activity: -1 g
[9]
  Kp at 4 h: 0.77
Cannabinoid receptor 1
  IC50: 5.4 nM
Rattus norvegicus [10]
  Activity: -1 g
[11]
  bioavailability: 87%
[12]
  clearance: 2.8 mL/min/kg
[13]
  clearance: 16 mL/min/kg
Rattus norvegicus [14]
  Activity: 41%
[15]
  concentration at 4 h: 72 nM
[16]
  half-life: 26 h
